From ChEMBL document CHEMBL4130564, “Indolylalkyltriphenylphosphonium Analogues Are Membrane-Depolarizing Mycobactericidal Agents” (ACS Med Chem Lett, 2017)
Activity calls are given as the source filed them. The calls are words filed in the database; no cut-off is given here.

Assays:
[1] = system: Mycobacterium tuberculosis; test: Antibacterial activity against Mycobacterium bovis BCG ATCC 35734 after 5 days by broth dilution method; type: functional; settings: BCG str. ATCC 35743, 120 h
Method in brief: (§1)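 Broth dilution; growth read by turbidity; MIC50 and MIC90 are the concentrations reducing growth by 50% and 90% relative to untreated controls; average of two or more separate determinations.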

[2] = system: Vero C1008; test: Cytotoxicity against African green monkey Vero E6 cells assessed as reduction in cell viability after 48 hrs by cell titre 96 aqueous one solution-based assay; settings: Chlorocebus sabaeus, Vero C1008, 48 h
Method in brief: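 Vero cell viability was compared with untreated control cells. IC50 was taken as the concentration giving 50% loss of viability, averaged over two or more separate determinations.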

[3] = system: Mycobacterium tuberculosis; test: Antibacterial activity against Mycobacterium tuberculosis H37Rv ATCC 27294 after 7 days by broth dilution method; type: functional; settings: H37Rv ATCC 27294, 168 h; method in brief: as §1
[4] = Hemolytic activity against human RBC after 1 hr; type: ADME, cell-based, Erythrocyte; settings: human red blood cells (erythrocytes)
Method in brief: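 Human red blood cells were exposed to compound, and lysis was scaled against Triton X-100 (2% v/v), taken as 100% hemolysis. HC50 was the concentration lysing 50% of cells, averaged over two or more separate determinations.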

[5] = system: Mycobacterium tuberculosis; test: Bactericidal activity against Mycobacterium bovis BCG ATCC 35734 assessed as reduction in colony forming units after 5 days; type: functional, BCG str. ATCC 35743; settings: for MBC: Mycobacterium tuberculosis, BCG ATCC 35734, 120 h, read-out: MBC99.9
[6] = system: Lipid bilayer; test: Binding affinity to DMPG vesicles assessed as change in enthalpy at 2 mM by differential scanning calorimetric analysis (reference value: -20.63 kJ/mol)
Method in brief: (§2)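 Compound-loaded vesicles of negatively charged dimyristoylphosphatidylglycerol, used as a bacterial membrane surrogate, were scanned by differential scanning calorimetry. The gel-to-liquid melting endotherm was read for melting temperature (Tm) and calorimetric enthalpy (ΔH).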

[7] = system: Lipid bilayer; test: Binding affinity to DMPG vesicles assessed as melting transition temperature by differential scanning calorimetric analysis (reference value: 21.09 to 23.28 degC)
[8] = system: Mycobacterium tuberculosis; test: Bactericidal activity against Mycobacterium bovis BCG ATCC 35734 assessed as reduction in membrane potential by measuring red to green fluorescent ratio at 0.08 uM measured at 20 mins to 3 hrs by DiOC2-dye based fluorescence assay; type: functional, organism-based; settings: BCG str. ATCC 35743
[9] = system: Mycobacterium bovis BCG str. ATCC 35743; test: Inhibition of NDH2 in Mycobacterium bovis BCG ATCC 35734 assessed as reduction in oxygen consumption at 80 uM after 1 hr by methylene blue-based assay
Method in brief: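 Mid-log M. bovis BCG cultures in 7H9 medium were exposed to compound, then methylene blue was added (0.001%) and the tubes were incubated oxygen-free at 37 °C for […]. Oxygen use was read as methylene blue decolorization. Controls were medium-only tubes and drug-free culture.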

[10] = system: Mycobacterium tuberculosis; test: Bactericidal activity against Mycobacterium bovis BCG ATCC 35734 assessed as reduction in membrane potential by measuring red to green fluorescent ratio at 24 uM measured at 20 mins to 3 hrs by DiOC2-dye based fluorescence assay; type: functional, organism-based; settings: BCG str. ATCC 35743
[11] = system: Mycobacterium tuberculosis; test: Bactericidal activity against Mycobacterium bovis BCG ATCC 35734 assessed as suppression of reductive capacity by measuring decrease in formazan formation after 0.5 to 1 hr by MTT reduction assay; type: functional, organism-based; settings: BCG str. ATCC 35743
Method in brief: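 BCG cultures exposed to 0.2–100 μM for 30 min and 1 h, then MTT added; formazan production read at 595 nm against drug-free basal absorbance; CCCP 100 μM reference; representative of two independent experiments.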

[12] = system: Mycobacterium tuberculosis; test: Bactericidal activity against Mycobacterium bovis BCG ATCC 35734 assessed as increase in propidium iodide uptake at 6 uM after 1 to 5 days by flow cytometry; type: functional, organism-based; settings: BCG str. ATCC 35743
[13] = system: Mycobacterium tuberculosis; test: Bactericidal activity against Mycobacterium bovis BCG ATCC 35734 assessed as cell elongation at 24 uM after 1 to 5 days by acid-fast staining-based light microscopy; type: functional, organism-based; settings: BCG str. ATCC 35743
[14] = system: Lipid bilayer; test: Binding affinity to DMPG vesicles assessed as increase in melting transition temperature by differential scanning calorimetric analysis; method in brief: as §2
[15] = system: Mycobacterium tuberculosis; test: Bactericidal activity against Mycobacterium bovis BCG ATCC 35734 assessed as reduction in oxygen consumption at 15 times MIC90 after 1 hr by methylene blue-based assay; type: functional, organism-based; settings: BCG str. ATCC 35743
[16] = system: Mycobacterium tuberculosis; test: Bactericidal activity against Mycobacterium bovis BCG ATCC 35734 assessed as reduction in membrane potential by measuring red to green fluorescent ratio at 24 uM measured after 1 to 5 days by DiOC2-dye based fluorescence assay; type: functional, organism-based; settings: BCG str. ATCC 35743
Method in brief: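 Membrane potential in treated BCG cultures tracked as DiOC2 red/green fluorescence ratio over extended exposure of 1, 3 and 5 days.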

[17] = system: Mycobacterium tuberculosis; test: Bactericidal activity against Mycobacterium bovis BCG ATCC 35734 assessed as reduction in colony forming units at 6 uM after 1 to 5 days by time kill assay; type: functional, organism-based; settings: BCG str. ATCC 35743
[18] = system: Mycobacterium tuberculosis; test: Bactericidal activity against Mycobacterium bovis BCG ATCC 35734 assessed as reduction in oxygen consumption at 5 times MIC90 after 1 hr by methylene blue-based assay; type: functional, organism-based; settings: BCG str. ATCC 35743
[19] = system: Mycobacterium tuberculosis; test: Bactericidal activity against Mycobacterium bovis BCG ATCC 35734 assessed as reduction in oxygen consumption at 10 times MIC90 after 1 hr by methylene blue-based assay; type: functional, organism-based; settings: BCG str. ATCC 35743
[20] = system: Mycobacterium tuberculosis; test: Bactericidal activity Mycobacterium bovis BCG ATCC 35734 assesses as cell death at 15 times MIC90 after 1 hr in presence of methylene blue; type: functional, organism-based; settings: BCG str. ATCC 35743

| SMILES | MIC50 [1] [µM] | MIC90 [1] [µM] | further results |
| --- | --- | --- | --- |
| COc1ccc2ccn(CCCCC[P+](c3ccccc3)(c3ccccc3)c3ccccc3)c2c1 | 4 | 8 |  |
| COc1cccc2c1ccn2CCCCC[P+](c1ccccc1)(c1ccccc1)c1ccccc1 | 3 | 5 |  |
| COc1cccc2ccn(CCC[P+](c3ccccc3)(c3ccccc3)c3ccccc3)c12.[I-] | 4 | 6 | IC50 [2]: 34 µM; MIC50 [3]: 6 µM; MIC90 [3]: 20 µM; HC50 at 1 h [4]: > 300 µM; MBC99 [5]: 13 µM; MBC [5]: 25 µM |
| CCCn1ccc2cc(F)ccc21 | > 50 | > 50 | deltaH [6]: -4.77 kcal/mol; Tm [7]: 20.1 °C |
| Fc1ccc2c(ccn2CCCCC[P+](c2ccccc2)(c2ccccc2)c2ccccc2)c1 | 3 | 5 |  |
| O=[N+]([O-])c1ccc2ccn(CCCCC[P+](c3ccccc3)(c3ccccc3)c3ccccc3)c2c1 | 3 | 4 |  |
| COc1ccc2ccn(CCC[P+](c3ccccc3)(c3ccccc3)c3ccccc3)c2c1 | 7 | 15 |  |
| O=[N+]([O-])c1cccc2c1ccn2CCC[P+](c1ccccc1)(c1ccccc1)c1ccccc1.[I-] | 5 | 9 | IC50 [2]: > 100 µM; MIC50 [3]: 22 µM; MIC90 [3]: 45 µM; HC50 at 1 h [4]: 230 µM; MBC99 [5]: 25 µM; MBC [5]: 50 µM |
| CO[C@H]1/C=C/O[C@@]2(C)Oc3c(C)c(O)c4c(O)c(c(/C=N/N5CCN(C)CC5)c(O)c4c3C2=O)NC(=O)/C(C)=C\C=C\[C@H](C)[C@H](O)[C@@H](C)[C@@H](O)[C@@H](C)[C@H](OC(C)=O)[C@@H]1C |  |  | Activity [8]: inactive |
| c1ccc([P+](CCCCCn2ccc3ccccc32)(c2ccccc2)c2ccccc2)cc1 | 4.3 | 6.3 |  |
| O=[N+]([O-])c1ccc2c(ccn2CCCCC[P+](c2ccccc2)(c2ccccc2)c2ccccc2)c1 | 3 | 5 |  |
| Fc1ccc2ccn(CCC[P+](c3ccccc3)(c3ccccc3)c3ccccc3)c2c1 | 6 | 12 |  |
| CSc1ccc2c(c1)N(CCC1CCCCN1C)c1ccccc1S2 (centres undefined) |  |  | inhibition [9]: Active |
| CCCCCn1ccc2cccc(OC)c21 | > 50 | > 50 | Activity [10]: inactive; Activity [11]: inactive |
| O=[N+]([O-])c1cccc2c1ccn2CCCCC[P+](c1ccccc1)(c1ccccc1)c1ccccc1.[I-] | 2 | 3 | Activity [12]: Active; Activity [13]: Active; ΔTm [14]: 1 °C; Activity [15]: Active; Activity [10]: Active; IC50 [2]: 36 µM; Activity [16]: Active; MIC50 [3]: 4 µM; MIC90 [3]: 6 µM; HC50 at 1 h [4]: 196 µM; Activity [17]: Active; Activity [18]: inactive; Activity [11]: Dose-dependent effect; Activity [19]: Active; MBC99 [5]: 3 µM; MBC [5]: 6 µM; Activity [20]: Toxic |
| O=[N+]([O-])c1ccc2ccn(CCC[P+](c3ccccc3)(c3ccccc3)c3ccccc3)c2c1 | 7 | 13 |  |

| SMILES | MIC50 [1] [µM] | MIC90 [1] [µM] | further results |
| --- | --- | --- | --- |
| COc1cccc2c1ccn2CCC[P+](c1ccccc1)(c1ccccc1)c1ccccc1 | 6 | 11 |  |
| COc1ccc2c(ccn2CCCCC[P+](c2ccccc2)(c2ccccc2)c2ccccc2)c1 | 5 | 10 |  |
| O=[N+]([O-])c1ccc2c(ccn2CCC[P+](c2ccccc2)(c2ccccc2)c2ccccc2)c1 | 9 | 12 |  |
| CCCCC[P+](c1ccccc1)(c1ccccc1)c1ccccc1 | 28 | > 50 | Activity [10]: inactive; Activity [11]: inactive |
| COc1ccc2c(ccn2CCC[P+](c2ccccc2)(c2ccccc2)c2ccccc2)c1 | 10 | 23 |  |
| O=[N+]([O-])c1cccc2ccn(CCCCC[P+](c3ccccc3)(c3ccccc3)c3ccccc3)c12 | 1 | 2 |  |
| Fc1cccc2ccn(CCC[P+](c3ccccc3)(c3ccccc3)c3ccccc3)c12 | 5 | 12 |  |
| Fc1cccc2c1ccn2CCCCC[P+](c1ccccc1)(c1ccccc1)c1ccccc1 | 3 | 5 |  |
| Fc1ccc2ccn(CCCCC[P+](c3ccccc3)(c3ccccc3)c3ccccc3)c2c1 | 3 | 5 |  |
| Fc1ccc2c(ccn2CCC[P+](c2ccccc2)(c2ccccc2)c2ccccc2)c1 | 8 | 17 |  |
| O=[N+]([O-])c1cccc2ccn(CCC[P+](c3ccccc3)(c3ccccc3)c3ccccc3)c12 | 2 | 4 |  |
| Fc1cccc2c1ccn2CCC[P+](c1ccccc1)(c1ccccc1)c1ccccc1 | 6 | 12 |  |
| c1ccc(CCCCCC[P+](c2ccccc2)(c2ccccc2)c2ccccc2)cc1 | 5.2 | 11.6 |  |
| CCC[P+](c1ccccc1)(c1ccccc1)c1ccccc1 | > 50 | > 50 | deltaH [6]: -2.74 kcal/mol; Tm [7]: 21.1 to 23.2 °C |
| CCCCCCCCCC[P+](c1ccccc1)(c1ccccc1)c1ccccc1 | 3.9 | 6 |  |
| Fc1cccc2ccn(CCCCC[P+](c3ccccc3)(c3ccccc3)c3ccccc3)c12 | 3 | 6 |  |
